Results as given in ChEMBL document CHEMBL1148030, “Substituted 6-amino-4H-[1,2]dithiolo[4,3-b]pyrrol-5-ones: synthesis, structure-activity relationships, and cytotoxic activity on selected human cancer cell lines” (Bioorg Med Chem, 2007).
Calls of active or inactive are those of the source. No cut-off for these calls is given here.

Experiments:
LCC6 = experiment: Induction of apoptosis in human LCC6 cells by annexin V apoptosis assay; type: functional, cell-based
NCI-H460 [1] = experiment: Cytotoxicity against human H460 cells after 48 hrs by MTT assay; type: functional, cell-based; details: NCI-H460, 48 h
[2] = Cytotoxicity against human LCC6 cells after 48 hrs by MTT assay; type: functional, cell-based; details: LCC-6, 48 h
NCI-H460 [3] = experiment: Induction of apoptosis in human H460 cells by annexin V apoptosis assay; type: functional, cell-based
Endothelial cell = experiment: Induction of apoptosis in human endothelial cells by annexin V apoptosis assay; type: functional, cell-based
[4] = Plasma clearance in mouse at 38.2 umol/kg, ip
[5] = Half life in mouse at 38.2 umol/kg, ip; details: in vivo
[6] = Tmax in mouse at 38.2 umol/kg, ip; details: in vivo
[7] = AUC (0 to 480 mins) in mouse at 38.2 umol/kg, ip; details: plasma
[8] = Cmax in mouse at 38.2 umol/kg, ip within 30 mins; details: in vivo
[9] = Cmax in mouse at 36.8 umol/kg, ip within 30 mins; details: in vivo
[10] = Tmax in mouse at 36.8 umol/kg, ip; details: in vivo
[11] = Half life in mouse at 36.8 umol/kg, ip; details: in vivo
[12] = AUC (0 to 480 mins) in mouse at 36.8 umol/kg, ip; details: plasma
[13] = Plasma clearance in mouse at 36.8 umol/kg, ip
Mus musculus = experiment: Toxicity in VEGF expressing human SK-MEL-28 cells xenografted in mouse assessed as effect on histological indications at 5 to 10 mg/kg, ip daily for 24 days; details: in vivo
[14] = Inhibition of tumor growth in human SK-MEL-28V+ cells xenografted in mouse at 20 mg/kg, ip administered every altenative day for 24 days; type: functional; details: 576 h, route intraperitoneal
In short: (§1)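 SK-MEL-28 V+ cells (engineered to overexpress VEGF) of over 95% viability were used to grow primary tumours in mice. These tumours were cut into 1 mm³ explants and implanted subcutaneously. Once tumours were palpable, mice were randomized and dosed intraperitoneally for 24 days: daily at 5 or 10 mg/kg, or every second day at 20 mg/kg. Tumours were measured by caliper every 2–5 days. Body weight and histology were assessed for toxicity.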

SK-MEL-28 [15] = experiment: Antitumor activity against VEGF expressing human SK-MEL-28 cells xenografted in mouse assessed as loss of body weight at 5 to 10 mg/kg, ip after 24 days; type: functional, organism-based; in short: as §1
SK-MEL-28 [16] = experiment: Inhibition of tumor growth in VEGF expressing human SK-MEL-28 cells xenografted in mouse at 10 mg/kg, ip administered every altenative day for 24 days; type: functional; details: SK-MEL-28, ip, 576 h, route intraperitoneal

| Compound | Activity (LCC6) | IC50 (NCI-H460 [1]) [nM] | IC50 [2] [nM] | Activity (NCI-H460 [3]) | Activity (Endothelial cell) | other results |
| --- | --- | --- | --- | --- | --- | --- |
| COc1ccc(-n2c3cssc-3c(NC(=O)C(F)(F)F)c2=O)c(OC)c1 | Active | 170 | 60 | Active | Active | – |
| COc1ccc(C(=O)Nc2c3sscc-3n(-c3ccc(OC)cc3OC)c2=O)c(OC)c1 | Active | 11 | 251 | Active | Active | – |
| COc1ccc(-n2c3cssc-3c(NC(=O)c3cccs3)c2=O)c(OC)c1 | Active | 8 | 210 | Active | Active | – |
| COc1ccc(-n2c3cssc-3c(NC(=O)c3ccc(C(F)(F)F)cc3)c2=O)c(OC)c1 | Active | 7 | 85 | Active | Active | – |
| COc1ccc(-n2c3cssc-3c(NC(C)=O)c2=O)cc1 | Active | 53 | 220 | Active | Active | – |
| COc1ccc(-n2c3cssc-3c(NC(=O)c3cc(O)c(C(C)C)c(O)c3)c2=O)c(OC)c1 | Active | 72 | 70 | Active | Active | clearance [4]: 6.3 mL/min/kg; half-life [5]: 1.57 h; Tmax [6]: 3 min; AUC(0-t) at 8 h [7]: 102 µM·h; Cmax [8]: 106 µM |
| COc1ccc(-n2c3cssc-3c(NC(=O)c3cc(C(F)(F)F)cc(C(F)(F)F)c3)c2=O)c(OC)c1 | Active | 130 | 160 | Active | Active | Cmax [9]: 57 µM; Tmax [10]: 0.5 h; half-life [11]: 2.67 h; AUC(0-t) at 8 h [12]: 210 µM·h; clearance [13]: 2.9 mL/min/kg; Activity (Mus musculus): Active; inhibition in vivo at 20 mg/kg [14]: 58%; Activity (SK-MEL-28 [15]): Active |
| CC(=O)Nc1c2sscc-2n(-c2ccc(C)cc2)c1=O | Active | 44 | 220 | Active | Active | – |
| CC(=O)O[C@H]1C(=O)[C@@]2(C)[C@H]([C@H](OC(=O)c3ccccc3)[C@]3(O)C[C@H](OC(=O)[C@H](O)[C@@H](NC(=O)c4ccccc4)c4ccccc4)C(C)=C1C3(C)C)[C@]1(OC(C)=O)CO[C@@H]1C[C@@H]2O [PACLITAXEL] | – | – | – | – | – | inhibition in vivo at 10 mg/kg (SK-MEL-28 [16]): 37% |
| CC(=O)Nc1c2sscc-2n(Cc2ccccc2)c1=O | Active | 900 | – | Active | Active | – |
| CC(C)c1ccc(-n2c3cssc-3c(NC(=O)c3cc(O)c(C(C)C)c(O)c3)c2=O)cc1 | Active | 150 | 40 | Active | Active | – |
| COc1ccc(-n2c3cssc-3c(NC(=O)C(F)(F)F)c2=O)cc1 | Active | 190 | 220 | Active | Active | – |
| COc1ccc(-n2c3cssc-3c(NC(C)=O)c2=O)c(OC)c1 | Active | 30 | 190 | Active | Active | – |
| CCCCC(C)C(=O)Nc1c2sscc-2[nH]c1=O (stereo not drawn) | Active | 200 | 200 | Active | Active | – |
| COc1ccc(-n2c3cssc-3c(NC(=O)c3ccco3)c2=O)c(OC)c1 | Active | 50 | 28 | Active | Active | – |
| CC(C)c1c(O)cc(C(=O)Nc2c3sscc-3n(Cc3ccccc3)c2=O)cc1O | Active | 170 | 250 | Active | Active | – |
| COc1ccc(-n2c3cssc-3c(NC(=O)c3cc(F)cc(F)c3)c2=O)c(OC)c1 | Active | 11 | 349 | Active | Active | – |
| O=C(Nc1c2sscc-2n(Cc2ccccc2)c1=O)c1cc(C(F)(F)F)cc(C(F)(F)F)c1 | Active | 706 | 1180 | Active | Active | – |
